In paper PMC11303814 (Nature Communications, 2024):
Where a chain is given by its changes, count along the chain named.

Assays:
[1] = molecular target: T1, rP2X7-R125A (Rattus norvegicus, UniProt Q64663, R125A); experiment: TEVC dose response; assay type: cell-based; conditions: read-out: EC50 (apparent affinity), mean ± SD, triplicate
T1 sequence (Q64663 1-595 R125A): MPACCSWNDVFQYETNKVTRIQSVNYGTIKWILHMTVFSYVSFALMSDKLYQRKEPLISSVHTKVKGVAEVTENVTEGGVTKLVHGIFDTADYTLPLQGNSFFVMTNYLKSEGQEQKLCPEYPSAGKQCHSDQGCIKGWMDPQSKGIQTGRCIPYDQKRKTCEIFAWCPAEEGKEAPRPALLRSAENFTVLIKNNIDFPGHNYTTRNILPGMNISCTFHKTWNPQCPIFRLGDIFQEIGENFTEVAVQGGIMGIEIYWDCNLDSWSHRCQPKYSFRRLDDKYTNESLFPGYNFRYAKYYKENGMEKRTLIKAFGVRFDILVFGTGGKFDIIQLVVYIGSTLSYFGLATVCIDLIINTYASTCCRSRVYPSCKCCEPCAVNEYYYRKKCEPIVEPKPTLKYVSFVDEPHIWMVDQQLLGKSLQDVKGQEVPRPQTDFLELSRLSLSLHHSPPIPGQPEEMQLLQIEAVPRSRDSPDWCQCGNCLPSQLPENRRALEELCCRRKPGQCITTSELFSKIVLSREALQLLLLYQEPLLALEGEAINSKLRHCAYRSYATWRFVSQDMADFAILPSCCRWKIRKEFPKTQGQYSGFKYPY
In short: (§1)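 TEVC was run on Xenopus oocytes ~20 h after injection of wild-type or mutant rP2X7 mRNA, in pH 7.4 HEPES buffer with 0.1 mM flufenamic acid. Receptors were facilitated at 100 µM before recording. Dilution series: ATP 1.5 mM–2 µM (7 points), BzATP 300–0.14 µM (8 points). Responses were normalized to the largest concentration, fitted by nonlinear regression for EC50, and averaged across triplicates (mean ± SD).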

[2] = molecular target: T2, rP2X7-Q143A/I214A (Rattus norvegicus, UniProt Q64663, I214A/Q143A); experiment: TEVC dose response; assay type: cell-based; conditions: read-out: EC50 (apparent affinity), mean ± SD, triplicate
T2 sequence (Q64663 1-595 Q143A/I214A): T1 sequence (Q64663 1-595 R125A) with A125R, Q143A, I214A
In short: as §1

[3] = molecular target: T2, rP2X7-Q143A/I214A; experiment: TEVC deactivation time; assay type: cell-based; conditions: after 100 μM ATP or 10 μM BzATP
In short: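 Xenopus oocytes injected with 50 nL of 10 ng/µL mutant rP2X7 mRNA, expressed ~20 h, clamped in pH 7.4 HEPES buffer with 0.1 mM flufenamic acid and EDTA. Currents were evoked by 100 µM ATP or 10 µM BzATP. τ is the time for current to return to 63% of baseline after agonist removal, from a one- or two-phase decay fit. Done in triplicate over first to third applications per oocyte; mean ± SD.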

[4] = molecular target: human P2X3; conditions: cited from earlier work
[5] = molecular target: zebra fish P2X4; conditions: cited from earlier work
[6] = molecular target: T3, full-length wild-type rP2X7 (Rattus norvegicus, UniProt Q64663); experiment: TEVC dose response; assay type: cell-based; conditions: WT rP2X7, TEVC
T3 sequence (Q64663 1-595): T1 sequence (Q64663 1-595 R125A) with A125R
In short: as §1

| Compound | EC50 [1] [µM] | EC50 [2] [µM] | deactivation lifetime τ [3] [s] | Kd [4] [µM] | Kd [5] [µM] | higher apparent affinity than ATP (EC50 ratio) [6] |
| --- | --- | --- | --- | --- | --- | --- |
| Nc1ncnc2c1ncn2[C@@H]1O[C@H](COP(=O)(O)OP(=O)(O)OP(=O)(O)O)[C@@H](O)[C@H]1O [ATP] | 41 ± 14 | 290 ± 20 | 2.9 ± 1.0 | 0.0028 ± 0.0001 | 0.0116 ± 0.0017 |  |
| BzATP | 5 ± 1 | 49 ± 4 | 4.3 ± 1.7 |  |  | ~ 28 fold |
